Laboratory results taken from ChEMBL document CHEMBL3632558, “Synthesis, antimycobacterial and antibacterial activity of l-[(1R,2S)-2-fluorocyclopropyl]naphthyridone derivatives containing an oxime-functionalized pyrrolidine moiety” (2015).

Assays:
Type in all cases: functional
Enterococcus faecalis [1] = test: Antibacterial activity against Enterococcus faecalis 14-2 after 18 to 24 hrs
Summary of the method: (§1)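 MIC by standard NCCLS reference procedure (M100-S11); lowest concentration of compound inhibiting visible bacterial growth after incubation at 35 °C for 18–24 h, read as complete inhibition of growth. Ciprofloxacin, levofloxacin and moxifloxacin run alongside as reference agents.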

Enterococcus faecium [2] = test: Antibacterial activity against Enterococcus faecium 14-1 after 18 to 24 hrs; summary of the method: as §1
Enterococcus faecium [3] = test: Antibacterial activity against Enterococcus faecium 14-2 after 18 to 24 hrs; summary of the method: as §1
Enterococcus faecium [4] = test: Antibacterial activity against Enterococcus faecium 14-5 after 18 to 24 hrs; summary of the method: as §1
Enterococcus faecium [5] = test: Antibacterial activity against Enterococcus faecium 14-6 after 18 to 24 hrs; summary of the method: as §1
[6] = system: Mycobacterium tuberculosis; test: Antimycobacterial activity against Mycobacterium tuberculosis H37Rv ATCC 27294 by alamar blue assay
Summary of the method: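 Microplate Alamar Blue Assay; MIC is the lowest concentration giving ≥90% reduction in fluorescence relative to the mean of replicate bacterium-only controls. MDR strain 6133 is resistant to isoniazid and rifampicin.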

Escherichia coli [7] = test: Antibacterial activity against Escherichia coli ATCC 25922 after 18 to 24 hrs; summary of the method: as §1
Escherichia coli [8] = test: Antibacterial activity against ESBL-positive Escherichia coli 14-1 after 18 to 24 hrs; summary of the method: as §1
Escherichia coli [9] = test: Antibacterial activity against ESBL-positive Escherichia coli 14-2 after 18 to 24 hrs; summary of the method: as §1
Escherichia coli [10] = test: Antibacterial activity against Escherichia coli 14-1 after 18 to 24 hrs; summary of the method: as §1
Escherichia coli [11] = test: Antibacterial activity against Escherichia coli 14-2 after 18 to 24 hrs; summary of the method: as §1
Klebsiella pneumoniae [12] = test: Antibacterial activity against ESBL-positive Klebsiella pneumoniae 14-17 after 18 to 24 hrs; summary of the method: as §1
Klebsiella pneumoniae [13] = test: Antibacterial activity against ESBL-positive Klebsiella pneumoniae 14-18 after 18 to 24 hrs; summary of the method: as §1
Klebsiella pneumoniae [14] = test: Antibacterial activity against ESBL-positive Klebsiella pneumoniae 14-19 after 18 to 24 hrs; summary of the method: as §1
Klebsiella pneumoniae [15] = test: Antibacterial activity against Klebsiella pneumoniae 14-1 after 18 to 24 hrs; summary of the method: as §1
Klebsiella pneumoniae [16] = test: Antibacterial activity against Klebsiella pneumoniae 14-2 after 18 to 24 hrs; summary of the method: as §1
Klebsiella pneumoniae [17] = test: Antibacterial activity against Klebsiella pneumoniae 14-3 after 18 to 24 hrs; summary of the method: as §1
Klebsiella pneumoniae [18] = test: Antibacterial activity against Klebsiella pneumoniae 14-4 after 18 to 24 hrs; summary of the method: as §1
Pseudomonas aeruginosa [19] = test: Antibacterial activity against Pseudomonas aeruginosa ATCC 27853 after 18 to 24 hrs; summary of the method: as §1
Pseudomonas aeruginosa [20] = test: Antibacterial activity against Pseudomonas aeruginosa 14-9 after 18 to 24 hrs; summary of the method: as §1
Pseudomonas aeruginosa [21] = test: Antibacterial activity against Pseudomonas aeruginosa 14-14 after 18 to 24 hrs; summary of the method: as §1
Pseudomonas aeruginosa [22] = test: Antibacterial activity against Pseudomonas aeruginosa 14-15 after 18 to 24 hrs; summary of the method: as §1
Pseudomonas aeruginosa [23] = test: Antibacterial activity against Pseudomonas aeruginosa 14-16 after 18 to 24 hrs; summary of the method: as §1
Pseudomonas aeruginosa [24] = test: Antibacterial activity against Pseudomonas aeruginosa 14-19 after 18 to 24 hrs; summary of the method: as §1
Staphylococcus aureus [25] = test: Antibacterial activity against Staphylococcus aureus CMCC 26003 after 18 to 24 hrs; summary of the method: as §1
Staphylococcus aureus [26] = test: Antibacterial activity against methicillin-sensitive Staphylococcus aureus 14-1 after 18 to 24 hrs; summary of the method: as §1
Staphylococcus aureus [27] = test: Antibacterial activity against methicillin-sensitive Staphylococcus aureus 14-2 after 18 to 24 hrs; summary of the method: as §1
Staphylococcus aureus [28] = test: Antibacterial activity against methicillin-sensitive Staphylococcus aureus 14-3 after 18 to 24 hrs; summary of the method: as §1
Staphylococcus aureus [29] = test: Antibacterial activity against methicillin-sensitive Staphylococcus aureus 14-4 after 18 to 24 hrs; summary of the method: as §1
Staphylococcus aureus [30] = test: Antibacterial activity against methicillin-resistant Staphylococcus aureus 14-4 after 18 to 24 hrs
Staphylococcus aureus [31] = test: Antibacterial activity against methicillin-resistant Staphylococcus aureus 14-5 after 18 to 24 hrs
[32] = system: Staphylococcus epidermidis; test: Antibacterial activity against methicillin-sensitive Staphylococcus epidermidis 14-2 after 18 to 24 hrs; summary of the method: as §1
[33] = system: Staphylococcus epidermidis; test: Antibacterial activity against methicillin-resistant Staphylococcus epidermidis 14-21 after 18 to 24 hrs
[34] = system: Staphylococcus epidermidis; test: Antibacterial activity against methicillin-resistant Staphylococcus epidermidis 14-22 after 18 to 24 hrs
[35] = system: Staphylococcus epidermidis; test: Antibacterial activity against methicillin-resistant Staphylococcus epidermidis 14-37 after 18 to 24 hrs
[36] = system: Staphylococcus epidermidis; test: Antibacterial activity against methicillin-resistant Staphylococcus epidermidis 14-39 after 18 to 24 hrs
Streptococcus pneumoniae = test: Antibacterial activity against Streptococcus pneumoniae ATCC 19615 after 18 to 24 hrs; summary of the method: as §1
Enterococcus faecalis [37] = test: Antibacterial activity against Enterococcus faecalis 14-1 after 18 to 24 hrs; summary of the method: as §1

COc1cc(CO/N=C2\CN(c3nc4c(cc3F)c(=O)c(C(=O)O)cn4[C@@H]3C[C@@H]3F)CC2CN)cc(OC)c1 (some centres undefined)
2 µg/mL: MIC (Enterococcus faecium [2]) | MIC (Escherichia coli [7])
8 µg/mL: MIC (Enterococcus faecium [4]) | MIC (Pseudomonas aeruginosa [19]) | MIC (Staphylococcus aureus [31])
> 128 µg/mL: MIC (Escherichia coli [9]) | MIC (Escherichia coli [10]) | MIC (Escherichia coli [11]) | MIC (Klebsiella pneumoniae [16]) | MIC (Klebsiella pneumoniae [18])
0.015 µg/mL: MIC (Staphylococcus aureus [28]) | MIC (Staphylococcus aureus [29])
4 µg/mL: MIC (Enterococcus faecium [3]) | MIC (Escherichia coli [8]) | MIC (Staphylococcus aureus [26]) | MIC [33] | MIC [34]
0.375 µg/mL: MIC90 [6]
0.06 µg/mL: MIC (Streptococcus pneumoniae)
1 µg/mL: MIC (Enterococcus faecalis [1])
128 µg/mL: MIC (Klebsiella pneumoniae [14]) | MIC (Klebsiella pneumoniae [15])
16 µg/mL: MIC (Enterococcus faecium [5]) | MIC (Klebsiella pneumoniae [12]) | MIC (Klebsiella pneumoniae [13]) | MIC (Pseudomonas aeruginosa [24]) | MIC (Staphylococcus aureus [30]) | MIC [32] | MIC [35] | MIC [36] | MIC (Enterococcus faecalis [37])
32 µg/mL: MIC (Pseudomonas aeruginosa [20]) | MIC (Pseudomonas aeruginosa [21]) | MIC (Pseudomonas aeruginosa [22]) | MIC (Pseudomonas aeruginosa [23])
64 µg/mL: MIC (Klebsiella pneumoniae [17])
< 0.008 µg/mL: MIC (Staphylococcus aureus [25]) | MIC (Staphylococcus aureus [27])

Cc1ccc(CO/N=C2\CN(c3nc4c(cc3F)c(=O)c(C(=O)O)cn4[C@@H]3C[C@@H]3F)CC2CN)cc1 (some centres undefined)
< 0.008 µg/mL: MIC (Enterococcus faecalis [1]) | MIC (Escherichia coli [7]) | MIC (Staphylococcus aureus [25]) | MIC (Staphylococcus aureus [27]) | MIC (Staphylococcus aureus [28]) | MIC (Streptococcus pneumoniae)
4 µg/mL: MIC (Enterococcus faecium [5]) | MIC (Pseudomonas aeruginosa [19]) | MIC (Staphylococcus aureus [31]) | MIC [33]
0.5 µg/mL: MIC (Enterococcus faecium [2]) | MIC (Enterococcus faecium [3])
< 0.25 µg/mL: MIC90 [6]
2 µg/mL: MIC (Escherichia coli [8]) | MIC (Staphylococcus aureus [26]) | MIC [34]
8 µg/mL: MIC (Enterococcus faecium [4]) | MIC (Klebsiella pneumoniae [12]) | MIC (Klebsiella pneumoniae [13]) | MIC (Pseudomonas aeruginosa [20]) | MIC (Pseudomonas aeruginosa [21]) | MIC (Pseudomonas aeruginosa [22]) | MIC (Pseudomonas aeruginosa [23]) | MIC (Pseudomonas aeruginosa [24]) | MIC (Staphylococcus aureus [30]) | MIC [32] | MIC [35]
32 µg/mL: MIC (Escherichia coli [11]) | MIC (Enterococcus faecalis [37])
64 µg/mL: MIC (Escherichia coli [9]) | MIC (Klebsiella pneumoniae [15]) | MIC (Klebsiella pneumoniae [17])
128 µg/mL: MIC (Klebsiella pneumoniae [14]) | MIC (Klebsiella pneumoniae [16]) | MIC (Klebsiella pneumoniae [18])
16 µg/mL: MIC (Escherichia coli [10]) | MIC [36]
0.015 µg/mL: MIC (Staphylococcus aureus [29])

COc1cccc(CO/N=C2\CN(c3nc4c(cc3F)c(=O)c(C(=O)O)cn4[C@@H]3C[C@@H]3F)CC2CN)c1OC (some centres undefined)
4 µg/mL: MIC (Enterococcus faecium [4]) | MIC (Staphylococcus aureus [26])
8 µg/mL: MIC (Pseudomonas aeruginosa [20])
32 µg/mL: MIC (Escherichia coli [8]) | MIC [32]
< 0.008 µg/mL: MIC (Staphylococcus aureus [25]) | MIC (Staphylococcus aureus [27]) | MIC (Staphylococcus aureus [28])
0.015 µg/mL: MIC (Enterococcus faecalis [1]) | MIC (Staphylococcus aureus [29])
128 µg/mL: MIC (Escherichia coli [9]) | MIC (Escherichia coli [11]) | MIC (Klebsiella pneumoniae [12]) | MIC (Klebsiella pneumoniae [14]) | MIC (Klebsiella pneumoniae [15]) | MIC (Klebsiella pneumoniae [16]) | MIC (Klebsiella pneumoniae [18])
1 µg/mL: MIC (Enterococcus faecium [2]) | MIC (Enterococcus faecium [3]) | MIC [34]
0.376 µg/mL: MIC90 [6]
0.03 µg/mL: MIC (Escherichia coli [7]) | MIC (Streptococcus pneumoniae)
64 µg/mL: MIC (Klebsiella pneumoniae [17]) | MIC (Enterococcus faecalis [37])
16 µg/mL: MIC (Enterococcus faecium [5]) | MIC (Klebsiella pneumoniae [13]) | MIC (Pseudomonas aeruginosa [21]) | MIC (Pseudomonas aeruginosa [22]) | MIC (Pseudomonas aeruginosa [23]) | MIC (Pseudomonas aeruginosa [24]) | MIC (Staphylococcus aureus [30]) | MIC [35] | MIC [36]
2 µg/mL: MIC (Escherichia coli [10]) | MIC (Pseudomonas aeruginosa [19]) | MIC (Staphylococcus aureus [31]) | MIC [33]
